According to ChEMBL document CHEMBL1137524, “Synthesis and antibacterial activity of pyranmycin derivatives with N-1 and O-6 modifications” (2007):
Values after ≈ are worked out from the molar mass of the structure shown.

Key:
Format in all cases: functional
[1] = tested on: Escherichia coli; experiment: Antibacterial activity against aminoglycoside-susceptible Escherichia coli TG1 after 12 to 18 hrs
Summary of the method: (§1)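 Broth microdilution MIC. Bacteria grown in Trypticase Soy broth at 35 °C for 1–2 h, adjusted with broth to A625 0.08–0.1, then 100 µL diluted into 10 mL broth. Wells received diluted inoculum plus 2-fold serial dilutions of compound. Incubated 35 °C for 12–18 h. MIC taken as lowest concentration inhibiting growth, in µg/mL.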

[2] = tested on: Escherichia coli; experiment: Antibacterial activity against aminoglycoside-resistant Escherichia coli TG1 pSF815 after 12 to 18 hrs; summary of the method: as §1
[3] = tested on: Escherichia coli; experiment: Antibacterial activity against Escherichia coli ATCC 25922 after 12 to 18 hrs; summary of the method: as §1
[4] = tested on: Escherichia coli; experiment: Antibacterial activity against aminoglycoside-resistant Escherichia coli TG1 pTZ19U-3 after 12 to 18 hrs; summary of the method: as §1
[5] = tested on: Pseudomonas aeruginosa; experiment: Antibacterial activity against Pseudomonas aeruginosa ATCC 27853 after 12 to 18 hrs
Summary of the method: (§2)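 Broth microdilution in Trypticase Soy broth. Bacteria grown at 35 °C for 1–2 h, adjusted with broth to A625 0.08–0.1, then diluted 100 µL into 10 mL broth. 50 µL inoculum was combined with 50 µL of 2-fold serial compound dilutions and incubated at 35 °C for 12–18 h. MIC taken as the lowest concentration inhibiting growth.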

[6] = tested on: Klebsiella pneumoniae; experiment: Antibacterial activity against Klebsiella pneumoniae ATCC 13883 after 12 to 18 hrs; summary of the method: as §2
[7] = tested on: Klebsiella pneumoniae; experiment: Antibacterial activity against Klebsiella pneumoniae ATCC 700603 after 12 to 18 hrs; summary of the method: as §2
[8] = tested on: Staphylococcus aureus; experiment: Antibacterial activity against methicillin-resistant Staphylococcus aureus ATCC 33591 after 12 to 18 hrs; summary of the method: as §1

Structure (SMILES)	MIC [1] [µg/mL]	MIC [2] [µg/mL]	MIC [3] [µg/mL]	MIC [4] [µg/mL]	MIC [5] [µg/mL]	MIC [6] [µg/mL]	MIC [7] [µg/mL]	MIC [8] [µg/mL]
C[C@H]1O[C@@H](O[C@@H]2[C@@H](OCCO)[C@H](NC(=O)[C@@H](O)CCN)C[C@H](N)[C@H]2O[C@H]2O[C@H](CN)[C@@H](O)[C@H](O)[C@H]2N)[C@H](O)[C@@H](O)[C@@H]1N	2 (≈ 3.26 µM)	8 (≈ 13.1 µM)	16 (≈ 26.1 µM)	16 (≈ 26.1 µM)				
C[C@H]1O[C@@H](O[C@@H]2[C@@H](O)[C@H](N)C[C@H](N)[C@H]2O[C@H]2O[C@H](CN)[C@@H](O)[C@H](O)[C@H]2N)[C@H](O)[C@@H](O)[C@@H]1N	8 (≈ 17.1 µM)	8 (≈ 17.1 µM)	8 (≈ 17.1 µM)	≥ 32	4 (≈ 8.56 µM)	4 (≈ 8.56 µM)	16 (≈ 34.2 µM)	≥ 32
C[C@H]1O[C@@H](O[C@@H]2[C@@H](O)[C@H](NC(=O)[C@@H](O)CCN)C[C@H](N)[C@H]2O[C@H]2O[C@H](CN)[C@@H](O)[C@H](O)[C@H]2N)[C@H](O)[C@@H](O)[C@@H]1N	4 (≈ 7.03 µM)	2 (≈ 3.52 µM)	8 (≈ 14.1 µM)	4 (≈ 7.03 µM)	2 (≈ 3.52 µM)	1 (≈ 1.76 µM)	1 (≈ 1.76 µM)	≥ 32
C[C@H]1O[C@@H](O[C@@H]2[C@@H](OCCN)[C@H](NC(=O)[C@@H](O)CCN)C[C@H](N)[C@H]2O[C@H]2O[C@H](CN)[C@@H](O)[C@H](O)[C@H]2N)[C@H](O)[C@@H](O)[C@@H]1N	8 (≈ 13.1 µM)	2 (≈ 3.27 µM)	8 (≈ 13.1 µM)	1 (≈ 1.63 µM)	0.5 (≈ 0.817 µM)	4 (≈ 6.54 µM)	2 (≈ 3.27 µM)	≥ 32
CCCO[C@@H]1[C@@H](O[C@@H]2O[C@H](C)[C@@H](N)[C@H](O)[C@H]2O)[C@H](O[C@H]2O[C@H](CN)[C@@H](O)[C@H](O)[C@H]2N)[C@@H](N)C[C@H]1NC(=O)[C@@H](O)CCN	8 (≈ 13.1 µM)	≥ 32	≥ 32	≥ 32				
NCC[C@H](O)C(=O)N[C@@H]1C[C@H](N)[C@@H](O[C@H]2O[C@H](CN)[C@@H](O)[C@H](O)[C@H]2N)[C@H](O[C@@H]2O[C@H](CO)[C@H](O)[C@H]2O)[C@H]1O [BUTIROSIN A]	1 (≈ 1.8 µM)	0.5 (≈ 0.9 µM)	4 (≈ 7.2 µM)	0.5 (≈ 0.9 µM)	1 (≈ 1.8 µM)	1 (≈ 1.8 µM)	1 (≈ 1.8 µM)	≥ 32
NC[C@@H]1O[C@H](O[C@H]2[C@@H](O)[C@H](O[C@@H]3[C@@H](O)[C@H](N)C[C@H](N)[C@H]3O[C@H]3O[C@H](CN)[C@@H](O)[C@H](O)[C@H]3N)O[C@@H]2CO)[C@H](N)[C@@H](O)[C@@H]1O [FRAMYCETIN]	4 (≈ 6.51 µM)	4 (≈ 6.51 µM)	4 (≈ 6.51 µM)	≥ 32	0.5 (≈ 0.813 µM)	8 (≈ 13 µM)	16 (≈ 26 µM)	≥ 32
NC[C@H]1O[C@H](O[C@H]2[C@H](O[C@@H]3O[C@H](CO)[C@@H](O)[C@H]3O)[C@@H](O)[C@H](N)C[C@@H]2N)[C@H](N)[C@@H](O)[C@@H]1O [RIBOSTAMYCIN]	4 (≈ 8.8 µM)	4 (≈ 8.8 µM)	8 (≈ 17.6 µM)	≥ 32				
